Measured values collected from several papers.
Each line is one published result; the experiments were not run side by side.
Cell line: HepG2
Effect on: cell growth or viability

Compound	technique	time	IC50
Nc1nc(-c2ccc(NC(=O)Nc3cc(Br)cc(Br)c3)cc2)c[nH]1	XTT	24 h	47.6 µM
O=c1c(O)c(-c2ccc(O)c(O)c2)oc2cc(O)cc(O)c12	WST-1	48 h	10.1 µM
Cc1ccc(-c2cc(-c3ccc4oc(=O)cc(C)c4c3O)nc(N)n2)cc1	MTT	72 h	> 128 µg/mL
Cc1cc(C)n(-c2nc(Nc3ccc(Cl)cc3)nc(-n3nc(C)cc3C)n2)n1	MTT	72 h	19.5 µM
Cc1ccc2nc(-c3cccc(O)c3)[nH]c2c1	MTT	48 h	95.3 µM
Oc1ncnc2cc(Nc3nc(-c4ccc(Cl)cc4)cs3)ccc12	MTT		9.36 µM
c1cnc2c(c1)ccc1cccnc12	MTT	48 h	> 50 µM
O=C(N/N=C/CN1CCCC1)Nc1cc2c(Nc3ccc(F)c(Cl)c3)ncnc2cc1O[C@H]1CCOC1	MTT	72 h	2.09 µM
Oc1c(I)cc(Cl)c2cccnc12	MTT	48 h	58.6 µM
COc1cc2ncnc(Nc3ccc(F)c(Cl)c3)c2cc1NC(=O)N/N=C/CN1CCCCC1	MTT	72 h	2.06 µM
CC(=O)O[C@H]1C(=O)[C@@]2(C)[C@H]([C@H](OC(=O)c3ccccc3)[C@]3(O)C[C@H](OC(=O)[C@H](O)[C@@H](NC(=O)c4ccccc4)c4ccccc4)C(C)=C1C3(C)C)[C@]1(OC(C)=O)CO[C@@H]1C[C@@H]2O	MTT	48 h	4.75 µM
COc1cc(C2Oc3cc([C@H]4Oc5cc(O)cc(O)c5C(=O)[C@@H]4O)ccc3OC2CO)ccc1O (stereo partly shown)	CCK-8	72 h	24.3 µM
COCCCOC(=O)[C@]1(C)CC[C@]2(C)CC[C@]3(C)C4=CC=C5C(=CC(=O)C(O)=C5C)[C@]4(C)CC[C@@]3(C)[C@@H]2C1	MTT	48 h	0.94 µM
Oc1c(I)cc(I)c2cccnc12	MTT	48 h	80.1 µM
COc1cc2ncnc(Nc3ccc(F)c(Cl)c3)c2cc1NC(=O)N/N=C/CN1CCN(C)CC1	MTT	72 h	2.23 µM
CC1=C(O)C(=O)C=C2C1=CC=C1[C@@]2(C)CC[C@@]2(C)[C@@H]3C[C@](C)(C(=O)OCCCBr)CC[C@]3(C)CC[C@]12C	MTT	48 h	1.32 µM
Cc1ccc2nc(-c3ccc(Cl)cc3)n(Cc3ccccc3Cl)c2c1	MTT		47.9 µM
Cl.Oc1cccc2c1[nH]c1c(C3=CC4(O)CC/C=C\CCCCN5CCC3C3(CC6/C=C\CCCCN6C43)C5)nccc12 (single isomer, unassigned; (+))	neutral red	48 h	1.5 µg/mL
CCCCc1ccc2[nH]c(NC(=O)OC)nc2c1	CCK-8	72 h	0.044 µM
COc1ccc(NC(=O)NNC(=O)c2cccc(Nc3nccc(-c4cccnc4)n3)c2)c(OC)c1	MTT	24 h	> 40 µM

Compound	technique	time	IC50
CC1=C(O)C(=O)C=C2C1=CC=C1[C@@]2(C)CC[C@@]2(C)[C@@H]3C[C@](C)(C(=O)OCCCN4C(=O)C5C=CC=CC5C4=O)CC[C@]3(C)CC[C@]12C (stereo partly shown)	MTT	48 h	1.27 µM
Oc1ncnc2cc(Nc3nc(-c4ccc(C(F)(F)F)cc4)cs3)ccc12	MTT		5.91 µM
COC(=O)CN=c1scc(-c2ccccc2)n1-c1ccccc1C	MTT	72 h	79.2 µM
O=C(N/N=C/c1cccn1CCCN1CCCCC1)Nc1cc2c(Nc3ccc(F)c(Cl)c3)ncnc2cc1O[C@H]1CCOC1	MTT	72 h	0.52 µM
Clc1ccc(Cn2c(-c3ccc(Cl)cc3)nc3ccccc32)cc1	MTT		10.1 µM
O=C(N/N=C/c1cccn1CCCN1CCOCC1)Nc1cc2c(Nc3ccc(F)c(Cl)c3)ncnc2cc1O[C@H]1CCOC1	MTT	72 h	1.89 µM
Clc1ccc(-c2nc3ccccc3[nH]2)c(Cl)c1	MTT	48 h	37.5 µM
O=C(NNC(=O)c1ccc(Nc2nccc(-c3ccc(Cl)cc3)n2)cc1)NC1CCCCC1	MTT	24 h	13.1 µM
COC1=C2C[C@@H](C)C[C@H](OC)[C@H](O)[C@@H](C)/C=C(\C)[C@H](OC(N)=O)[C@@H](OC)/C=C\C=C(/C)C(=O)NC(=CC1=O)C2=O	MTT		0.041 µM
C=CCn1c(-c2ccc(OC)c(OC)c2)nc2ccccc21	MTT		53.8 µM
OCc1ccc2c(c1C#Cc1ccc(O)cc1)C(c1ccc(O)cc1)(c1ccc(O)cc1)c1cc(O)ccc1-2	MTT	48 h	> 50 µM
CCN(CC)CCn1cccc1/C=N/NC(=O)Nc1cc2c(Nc3ccc(F)c(Cl)c3)ncnc2cc1OC	MTT	72 h	1.62 µM
CC(=O)OCCOC(=O)[C@]1(C)CC[C@]2(C)CC[C@]3(C)C4=CC=C5C(=CC(=O)C(O)=C5C)[C@]4(C)CC[C@@]3(C)[C@@H]2C1	MTT	48 h	2.55 µM
Cc1ccc2nc(-c3ccc(Cl)c(Cl)c3)[nH]c2c1	MTT	48 h	56.7 µM
CCN(CC)CCCn1cccc1/C=N/NC(=O)Nc1cc2c(Nc3ccc(F)c(Cl)c3)ncnc2cc1OC	MTT	72 h	0.22 µM
Oc1ccccc1-c1nc2ccccc2[nH]1	MTT	48 h	68.3 µM
CCN(CC)C/C=N/NC(=O)Nc1cc2c(Nc3ccc(F)c(Cl)c3)ncnc2cc1OC	MTT	72 h	2.15 µM
CCCCNC(=O)NNC(=O)c1cccc(Nc2nccc(-c3ccncc3)n2)c1	MTT	24 h	> 40 µM
O=Cc1ccc(CO)o1	WST-1	48 h	77.7 µM
COc1ccc(-c2csc(Nc3ccc4c(O)ncnc4c3)n2)cc1	MTT		17.3 µM
